Test results taken from publication PMC11455621 (Structure (London, England : 1993), 2024).
Residue numbers refer to the chain shown, from its start. Blank lines part the entries; values can stand above or below the compound they belong to.

Columns and labels:
[1] = biological target: human Fructosamine-3-kinase (HsFN3K) (human) (UniProt Q9H479); test: SEC
[2] = biological target: human Fructosamine-3-kinase (HsFN3K) (human) (UniProt Q9H479); test: intact protein LC-MS
HsFN3K D234A [3] = biological target: T1, HsFN3K D234A (Homo sapiens, UniProt Q9H479, D234A); test: Microscale thermophoresis; assay type: binding; conditions: MST
T1 sequence (Q9H479 1-309 D234A): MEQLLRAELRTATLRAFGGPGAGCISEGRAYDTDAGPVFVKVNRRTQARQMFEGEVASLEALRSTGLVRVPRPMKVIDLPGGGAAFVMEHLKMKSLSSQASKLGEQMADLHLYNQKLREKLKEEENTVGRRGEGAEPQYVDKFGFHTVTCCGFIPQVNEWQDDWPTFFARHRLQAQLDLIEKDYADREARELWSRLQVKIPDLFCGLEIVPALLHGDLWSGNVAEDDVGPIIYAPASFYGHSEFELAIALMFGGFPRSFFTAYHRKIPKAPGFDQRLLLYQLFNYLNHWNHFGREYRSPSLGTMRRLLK

HsFN3K [4] = biological target: T2, HsFN3K (Homo sapiens, UniProt Q9H479); test: Differential scanning fluorimetry; assay type: binding; conditions: DSF; for Tm increase versus HsFN3K alone: single ligand 250 μM
T2 sequence (Q9H479 1-309): T1 sequence (Q9H479 1-309 D234A) with A234D

HsFN3K D217A [5] = biological target: T3, HsFN3K D217A (Homo sapiens, UniProt Q9H479, D217A); test: Microscale thermophoresis; assay type: binding
T3 sequence (Q9H479 1-309 D217A): T1 sequence (Q9H479 1-309 D234A) with D217A, A234D

HsFN3K H288A [6] = biological target: T4, HsFN3K H288A (Homo sapiens, UniProt Q9H479, H288A); test: Differential scanning fluorimetry; assay type: binding; conditions: DSF
T4 sequence (Q9H479 1-309 H288A): T1 sequence (Q9H479 1-309 D234A) with A234D, H288A

HsFN3K H291A [7] = biological target: T5, HsFN3K H291A (Homo sapiens, UniProt Q9H479, H291A); test: Differential scanning fluorimetry; assay type: binding; conditions: DSF
T5 sequence (Q9H479 1-309 H291A): T1 sequence (Q9H479 1-309 D234A) with A234D, H291A

HsFN3K D217A [8] = biological target: T3, HsFN3K D217A; test: Differential scanning fluorimetry; assay type: binding; conditions: DSF
HsFN3K W219A = biological target: T6, HsFN3K W219A (Homo sapiens, UniProt Q9H479, W219A); test: Differential scanning fluorimetry; assay type: binding; conditions: DSF
T6 sequence (Q9H479 1-309 W219A): T1 sequence (Q9H479 1-309 D234A) with W219A, A234D

HsFN3K [9] = biological target: T2, HsFN3K; test: Microscale thermophoresis; assay type: binding; conditions: MST
HsFN3K D234A [10] = biological target: T1, HsFN3K D234A; test: Differential scanning fluorimetry; assay type: binding; conditions: DSF
HsFN3K H291A [11] = biological target: T5, HsFN3K H291A; test: ADP-Glo kinase kinetics, HsFN3K H291A; assay type: biochemical; conditions: H291A mutant vs WT HsFN3K
Outline: (§1)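 E. coli BL21(DE3)-expressed human FN3K, MBP-His6 tag removed by TEV, at 0.5 μM. Reaction: 200 μM ATP, 10 mM MgCl2, 0–100 μM DMF, room temperature. Time points quenched with ADP-Glo reagent (40 min), then detection reagent (40 min). Luminescence converted to ADP by ATP-to-ADP conversion curves. v0 taken from the linear slope, then Michaelis–Menten fit. SEM from ≥2 independent experiments.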

HsFN3K H288A [12] = biological target: T4, HsFN3K H288A; test: ADP-Glo kinase kinetics, HsFN3K H288A; assay type: biochemical; conditions: H288A mutant vs WT HsFN3K
Outline: as §1

HsFN3K WT = biological target: T7, HsFN3K WT (Homo sapiens, UniProt Q9H479); test: Direct substrate phosphorylation assay; assay type: biochemical; conditions: glycated lysozyme 2mg/mL, 1 hour at 25°C (Figure S6D)
T7 sequence (Q9H479 1-309): T1 sequence (Q9H479 1-309 D234A) with A234D
Outline: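 Lysozyme glycated with ribose or glucose (1:1 molar, 3 or 28 days, 50°C). Reaction: 10 or 20 μM FN3K, 2 mg/mL glycated lysozyme, 5 mM HEPES pH 7, 5 mM MgCl2, 100 μM ATP, 1 h at 25°C. Quenched in Laemmli dye, run on SDS-PAGE, fixed in methanol/acetic acid. Stained with Pro-Q Diamond, destained in acetonitrile/sodium acetate pH 4, imaged at 602 nm […]. Coomassie restain for loading.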

stoichiometry N [1]: 2 | stoichiometry N [2]: 2
Compound: human Fructosamine-3-kinase (HsFN3K) (from UniProt Q9H479 1-309) (enzyme)

binding of ATP and DMF (HsFN3K D234A [3]): impaired binding | melting temperature (Tm) with ligand (HsFN3K [4]; HsFN3K WT, ligand 250 μM, apo Tm 56.9 ± 0.7°C): 63.2 ± 0.5 °C | Tm increase versus HsFN3K alone (HsFN3K [4]; HsFN3K WT): ~ 6 °C | Kd (HsFN3K D217A [5]; read-out: binding affinity (KD) for ATP, MST): 3.5 ± 2.3 µM | ATP binding (HsFN3K H288A [6]): retained the ability to bind ATP | ATP binding (HsFN3K H291A [7]): retained the ability to bind ATP | ligand binding by Tm shift (HsFN3K D217A [8]): retained the ability to bind ATP | ligand binding by Tm shift (HsFN3K W219A): retained the ability to bind ATP | Kd (HsFN3K [9]; read-out: binding affinity (KD) for ATP, fluorescently labeled HsFN3K WT, 25°C): 3.9 ± 3.4 µM | Tm shift in the presence of ATP or DMF individually or together (HsFN3K D234A [10]): no observable Tm shift
Compound: Nc1ncnc2c1ncn2[C@@H]1O[C@H](COP(=O)(O)OP(=O)(O)OP(=O)([O-])[O-])[C@@H](O)[C@H]1O.[Na+].[Na+] [ATP, Adenosine-5-triphosphate disodium salt]

binding of ATP mimetic (HsFN3K [4]; HsFN3K WT (Figure S7)): readily bound to HsFN3K
Compound: Nc1ncnc2c1ncn2[C@@H]1O[C@H](COP(=O)(O)OP(=O)(O)NP(=O)(O)O)[C@@H](O)[C@H]1O [AMP-PNP, adenylyl-imidodiphosphate]

Compound: O=C(CN1CCOCC1)[C@@H](O)[C@H](O)[C@H](O)CO [DMF, 1-Deoxy-1-morpholino-fructose]
binding of ATP and DMF (HsFN3K D234A [3]): impaired binding | substrate (DMF) engagement in presence of AMP-PNP (HsFN3K [4]; HsFN3K WT, AMP-PNP instead of ATP (Figure S7)): prevented substrate engagement | melting temperature (Tm) with both ATP and DMF (HsFN3K [4]; HsFN3K WT, ATP+DMF 250 μM): 65.2 ± 0.6 °C | Tm shift of ATP and DMF compared to ATP alone (HsFN3K [4]; HsFN3K WT, DMF added with ATP): ~ 2 °C | Tm increase versus HsFN3K alone (HsFN3K [4]; HsFN3K WT): did not alter the Tm | increase of Km for DMF versus wildtype (HsFN3K H291A [11]): 3.5 fold | binding of DMF (HsFN3K D217A [5]; MST): lost the ability to bind DMF | Tm shift on DMF binding (HsFN3K H288A [6]): 0.6 °C | increase of Km for DMF versus wildtype (HsFN3K H288A [12]): 3 fold | Tm shift on DMF binding (HsFN3K H291A [7]): 3.6 °C | ligand binding by Tm shift (HsFN3K D217A [8]): lost binding to DMF | ligand binding by Tm shift (HsFN3K W219A): did not bind DMF | binding of DMF in the absence of ATP (HsFN3K [9]; HsFN3K WT, absence of ATP): did not bind DMF | Tm shift in the presence of ATP or DMF individually or together (HsFN3K D234A [10]): no observable Tm shift

substrate phosphorylation (HsFN3K WT): able to phosphorylate
Compound: glycated lysozyme: crystallization grade lysozyme incubated with ribose or glucose; protein substrate of FN3K
